Measurements taken from ChEMBL document CHEMBL1817591, “Novel benzofuroxan derivatives against multidrug-resistant Staphylococcus aureus strains: design using Topliss' decision tree, synthesis and biological assay” (2011).
≈ marks a conversion by molar mass, not a printed value.

What was measured:
Staphylococcus aureus [1] = assay: Antibacterial activity against multidrug-resistant Staphylococcus aureus 3SP/R33 after 18 hrs by serial broth microdilution method; type: functional; conditions: 3SP/R33, 18 h
Summary of the method: (§1)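 Two-stage broth microdilution MIC in Tryptic Soy Broth, run in triplicate. Phase I used two-fold serial dilutions from DMSO/TSB 1:10 v/v stocks, with ampicillin and vancomycin as controls. The inoculum was 0.5 McFarland, diluted in saline and TSB. […] Phase II diluted a stock at twice the Phase I MIC across 11 columns.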

Staphylococcus aureus [2] = assay: Antibacterial activity against vancomycin-intermediate Staphylococcus aureus VISA3 at 2 times MIC of multidrug-resistant Staphylococcus aureus 3SP/R33 after 18 hrs by serial broth microdilution method; type: functional; conditions: VISA3, 18 h; summary of the method: as §1

Row | Structure (SMILES) | MIC (Staphylococcus aureus [1]) [µg/mL] | MIC (Staphylococcus aureus [2]) [µg/mL]
1 | O=C(N/N=C/c1ccc2c(c1)no[n+]2[O-])c1ccc(Cl)c(Cl)c1 | 7.5 (≈ 21.4 µM) | 11.8
2 | O=C(N/N=C/c1ccc2c(c1)no[n+]2[O-])c1ccc(C(F)(F)F)cc1 | 10 (≈ 28.6 µM) | 13.1
3 | O=C(N/N=C/c1ccc2c(c1)no[n+]2[O-])c1ccc(Br)cc1 | 10 (≈ 27.7 µM) | 18
4 | O=C(N/N=C/c1ccc2c(c1)no[n+]2[O-])c1ccc([N+](=O)[O-])cc1 | 15 (≈ 45.8 µM) | 21.9
5 | O=C(N/N=C/c1ccc2c(c1)no[n+]2[O-])c1ccccc1 | 10 (≈ 35.4 µM) | 16.2
6 | O=C(N/N=C/c1ccc2c(c1)no[n+]2[O-])c1ccc([N+](=O)[O-])c(C(F)(F)F)c1 | 7.5 (≈ 19 µM) | 11.4
7 | O=C(N/N=C/c1ccc2c(c1)no[n+]2[O-])c1ccc(Cl)cc1 | 10 (≈ 31.6 µM) | 15.3
8 | O=C(N/N=C/c1ccc2c(c1)no[n+]2[O-])c1ccc(Cl)cc1Cl | 15 (≈ 42.7 µM) | 17.7
